Experimental data published in paper PMC4672865 (Organic letters, 2015).

Target: DNA polymerase β (pol β) (Homo sapiens, UniProt P06746)
Assay: X-ray crystal structure of ternary complex with DNA
Type: biochemical
Method in brief: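 Standard gel assay of pol β: test compound at variable concentrations against a constant dTTP concentration. An observed rate is determined at each inhibitor concentration, rates are plotted against inhibitor concentration, and the data are fit to a hyperbolic decay curve to calculate Ki. Crystal structures are of ternary complexes of test compound with pol β and DNA.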

SMILES	Ki
Cc1cn([C@H]2C[C@H](O)[C@@H](COP(=O)(O)NP(=O)(O)CP(=O)(O)O)O2)c(=O)[nH]c1=O [1b, (α,β)-NH-(β,γ)-CH2-dTTP]	23 µM
Cc1cn([C@H]2C[C@H](O)[C@@H](COP(=O)(O)CP(=O)(O)NP(=O)(O)O)O2)c(=O)[nH]c1=O [1a, (α,β)-CH2-(β,γ)-NH-dTTP]	2.7 µM
